Reference: paper PMC12780242 (Scientific Reports, 2025)
Like-named read-outs stand apart in the source and are kept apart here.

Columns and labels:
[1] = Phase II trials for other cancers; cited from earlier work
gastric cancer cells = conditions: preclinical studies; cited from earlier work
[2] = test system: patients with unresectable advanced or recurrent gastric cancer (AGC); assay: Dose-finding cohort; type: in vivo, human; conditions: in combination with CapeOX
Method in brief: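 Open-label multicenter phase I with standard 3 + 3 escalation. Pevonedistat dose levels were 20, 15 and 10 mg/m2. There was a single-agent lead-in dose on day 1, then a 7-day interval. Each 3-week cycle gave oxaliplatin 130 mg/m2 on day 1, oral capecitabine 1000 mg/m2/day twice daily about 12 h apart for 14 days, and pevonedistat on days 1, 3 and 5. The DLT window ran from the first lead-in dose to day 35 or the start of cycle 2, whichever came first. The RD also weighed adverse events in later cycles.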

CDT1 = CDT1 immunohistochemistry in endoscopic tumor biopsies; type: in vivo, human
Method in brief: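 Endoscopic tumor biopsies from gastric cancer patients, taken at screening and on day 2 after a single lead-in dose of pevonedistat given alone on day 1. Formalin-fixed paraffin-embedded sections stained by immunohistochemistry with a monoclonal anti-CDT1 antibody. Read-out is CDT1-positive cells.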

AGC = conditions: cited from earlier work
[3] = third-line or later treatment of AGC
[4] = after failure of ≥ 2 chemotherapy regimens, pivotal Phase III trials

Compound	RD of pevonedistat combined with chemotherapy [1]	Growth of gastric cancer cells (gastric cancer cells)	Maximum tolerated dose of pevonedistat [2] [mg/m^2]	Recommended dose (RD) of pevonedistat ([2]; days 1, 3, 5 of a 3-week cycle) [mg/m^2]	Cullin–RING ligase substrates NRF2 and CDT1 in post-treatment tumor biopsies (CDT1; in vivo)	Pevonedistat-NEDD8 adduct in post-treatment tumor biopsies (CDT1; in vivo)	Patients with increased CDT1 expression (CDT1; post-treatment tumor biopsy) [%]	Patients experiencing disease progression as their best response (AGC; [3])	Response rates (AGC; [3])	Response rates (AGC; [4]) [%]
NS(=O)(=O)OC[C@@H]1C[C@@H](n2ccc3c(N[C@H]4CCc5ccccc54)ncnc32)C[C@@H]1O [Pevonedistat]	20–25 mg/m^2	significantly suppresses the growth	15	15	increase	presence	75	–	–	–
CCc1c2c(nc3ccc(OC(=O)N4CCC(N5CCCCC5)CC4)cc13)-c1cc3c(c(=O)n1C2)COC(=O)[C@]3(O)CC [irinotecan]	–	–	–	–	–	–	–	more than 50%	around 10%	–
Nivolumab	–	–	–	–	–	–	–	more than 50%	around 10%	≤ 10
trifluridine/tipiracil	–	–	–	–	–	–	–	more than 50%	around 10%	≤ 10
